Results reported in ChEMBL document CHEMBL1123302, “Antagonists of substance P. Further modifications of substance P antagonists obtained by replacing either positions 7, 9 or 7, 8 and 11 of SP with D-amino acid residues” (J Med Chem, 1986).
One block for each molecule: values may come before it.

Experiments:
[1] = biological target: Substance-P receptor (Rattus norvegicus) (UniProt P14600); experiment: Antagonistic activity against Substance P(6-11) receptor in rat spinal cord at concentration of 50 uM.
[2] = biological target: Substance-P receptor (Cavia porcellus) (UniProt P30547); experiment: In vitro inhibition of substance P induced contractions of the guinea pig ileum at 5 uM.; type: tissue-based
Method in brief: (§1)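 Agonist (SP or SP(6-11)-hexapeptide) dose-response curves on a 3-min cycle with 1-min contact, then washout. Dose ratio = agonist EC50 with antagonist / EC50 alone. At least two preparations per compound; ratios below 2 taken as insignificant.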

[3] = biological target: Substance-P receptor (Cavia porcellus) (UniProt P30547); experiment: In vitro inhibition of substance P (6-11) hexapeptide induced contractions of the guinea pig ileum at 10 uM.; type: tissue-based
Method in brief: as §1

[4] = biological target: Substance-P receptor (Cavia porcellus) (UniProt P30547); experiment: In vitro inhibition of substance P (6-11) hexapeptide induced contractions of the guinea pig ileum at 5 uM.; type: tissue-based
Method in brief: as §1

[5] = biological target: Substance-P receptor (Cavia porcellus) (UniProt P30547); experiment: In vitro inhibition of substance P induced contractions of the guinea pig ileum at 10 uM.; type: tissue-based
Method in brief: as §1

[6] = biological target: Metabotropic glutamate receptor 3 (Rattus norvegicus) (UniProt P31422); experiment: Antagonistic activity against Glutamate receptor in rat spinal cord at concentration of 50 uM.; type: functional, tissue-based
Method in brief: (§2)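 Neonatal rat spinal cord, hemisected sagittally, superfused at 1 mL/min with oxygenated Krebs-Henseleit medium containing 0.5% urethane at room temperature. Agonists were given in 2-mL doses in the superfusate. Antagonist was superfused continuously for at least 15 min before agonist retesting. Read-out was ventral root depolarization (DC potential, ventral root vs cord body), measured as amplitude and area of response.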

[7] = biological target: Substance-P receptor (Rattus norvegicus) (UniProt P14600); experiment: Antagonistic activity against Substance P receptor in rat spinal cord at concentration of 5 uM.
[8] = biological target: Substance-P receptor (Rattus norvegicus) (UniProt P14600); experiment: Antagonistic activity against Substance P(6-11) receptor in rat spinal cord at concentration of 5 uM.
[9] = biological target: Substance-P receptor (Rattus norvegicus) (UniProt P14600); experiment: Antagonistic activity against Substance P receptor in rat spinal cord at concentration of 50 uM.
Substance-P receptor = Substance-P receptor (Rattus norvegicus, UniProt P14600); experiment: Histamine releasing activity of Substance P from isolated rat peritoneal mast cells; type: functional
Method in brief: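 Histamine release from isolated rat peritoneal mast cells, method of Fretwell et al. Dose-response curves were built over a range of concentrations, and EC50 values were calculated from the curves.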

[10] = biological target: Metabotropic glutamate receptor 3 (Rattus norvegicus) (UniProt P31422); experiment: Antagonistic activity against Glutamate receptor in rat spinal cord at concentration of 5 uM.; type: functional, tissue-based
Method in brief: as §2

[11] = biological target: Substance-P receptor (Rattus norvegicus) (UniProt P14600); experiment: Antagonistic activity against Substance P receptor in rat spinal cord at concentration of 10 uM.
[12] = biological target: Substance-P receptor (Rattus norvegicus) (UniProt P14600); experiment: Antagonistic activity against Substance P(6-11) receptor in rat spinal cord at concentration of 10 uM.
[13] = biological target: Metabotropic glutamate receptor 3 (Rattus norvegicus) (UniProt P31422); experiment: Antagonistic activity against Glutamate receptor in rat spinal cord at concentration of 10 uM.; type: functional, tissue-based
Method in brief: as §2

Sequence of Metabotropic glutamate receptor 3 (Rattus norvegicus) (P31422 23-879 limits assumed): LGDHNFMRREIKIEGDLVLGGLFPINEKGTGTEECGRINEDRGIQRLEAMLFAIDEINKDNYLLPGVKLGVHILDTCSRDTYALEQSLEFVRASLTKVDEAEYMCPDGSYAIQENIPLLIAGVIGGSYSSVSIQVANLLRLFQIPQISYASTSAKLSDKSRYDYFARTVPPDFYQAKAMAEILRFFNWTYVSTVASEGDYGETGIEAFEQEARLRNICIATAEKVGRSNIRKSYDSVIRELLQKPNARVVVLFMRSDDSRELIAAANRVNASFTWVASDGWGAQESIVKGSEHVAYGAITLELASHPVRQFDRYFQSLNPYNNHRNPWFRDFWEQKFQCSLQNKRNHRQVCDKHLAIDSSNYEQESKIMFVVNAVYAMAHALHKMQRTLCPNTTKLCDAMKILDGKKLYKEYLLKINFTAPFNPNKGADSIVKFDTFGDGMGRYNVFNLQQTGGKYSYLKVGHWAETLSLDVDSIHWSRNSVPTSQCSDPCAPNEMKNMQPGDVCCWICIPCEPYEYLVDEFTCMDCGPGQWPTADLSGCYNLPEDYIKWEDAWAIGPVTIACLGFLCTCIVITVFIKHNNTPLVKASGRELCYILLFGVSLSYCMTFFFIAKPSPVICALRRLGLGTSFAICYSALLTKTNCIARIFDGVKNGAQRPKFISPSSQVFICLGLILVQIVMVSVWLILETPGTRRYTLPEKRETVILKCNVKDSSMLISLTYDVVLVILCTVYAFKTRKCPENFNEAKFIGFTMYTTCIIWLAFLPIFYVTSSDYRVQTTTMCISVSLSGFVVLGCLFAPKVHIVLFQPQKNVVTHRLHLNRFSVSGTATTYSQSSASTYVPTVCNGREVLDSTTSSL
Sequence of Substance-P receptor (Cavia porcellus) (P30547 whole entry): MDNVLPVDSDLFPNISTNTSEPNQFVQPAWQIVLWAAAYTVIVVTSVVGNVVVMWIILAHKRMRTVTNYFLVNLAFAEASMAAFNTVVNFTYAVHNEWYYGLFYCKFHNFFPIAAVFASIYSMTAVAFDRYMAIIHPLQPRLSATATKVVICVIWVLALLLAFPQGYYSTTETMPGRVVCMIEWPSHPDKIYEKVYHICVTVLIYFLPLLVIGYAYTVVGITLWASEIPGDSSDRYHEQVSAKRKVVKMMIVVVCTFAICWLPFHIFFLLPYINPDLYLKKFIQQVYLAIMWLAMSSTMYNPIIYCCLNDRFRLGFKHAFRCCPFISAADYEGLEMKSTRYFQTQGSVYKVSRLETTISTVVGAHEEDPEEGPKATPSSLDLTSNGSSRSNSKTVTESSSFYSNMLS
Sequence of Substance-P receptor (Rattus norvegicus) (P14600 whole entry, looked up): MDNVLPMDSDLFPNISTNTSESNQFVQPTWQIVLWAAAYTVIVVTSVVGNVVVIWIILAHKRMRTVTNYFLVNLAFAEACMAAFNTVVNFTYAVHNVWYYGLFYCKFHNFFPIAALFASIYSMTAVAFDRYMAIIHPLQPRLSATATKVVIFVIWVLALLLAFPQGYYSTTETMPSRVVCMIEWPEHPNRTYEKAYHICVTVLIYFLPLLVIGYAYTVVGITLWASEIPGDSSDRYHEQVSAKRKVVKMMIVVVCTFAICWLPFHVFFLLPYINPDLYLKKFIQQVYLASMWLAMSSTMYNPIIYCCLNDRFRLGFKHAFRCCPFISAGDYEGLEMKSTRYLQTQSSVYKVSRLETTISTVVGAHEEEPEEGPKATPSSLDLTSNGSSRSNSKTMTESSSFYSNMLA
Sequence of Substance-P receptor (P14600 whole entry): as the sequence (P14600 whole entry, looked up) above

Structure (SMILES): COC(=O)[C@@H](CCSC)NC(=O)[C@H](CC(C)C)SCCNC(=O)[C@H](Cc1ccccc1)NC(=O)[C@@H](Cc1ccccc1)NC(=O)[C@H](CCC(N)=O)NC(=O)[C@H](CCC(N)=O)NC(=O)C1CCCN1C(=O)OC(C)(C)C (stereo in doubt)
Change in amplitude response [1]: -74% | Activity [2]: < 2 dose ratio | Activity [3]: 10 dose ratio | Activity [4]: 3 dose ratio | Activity [5]: 2.3 dose ratio | Change in amplitude response [6]: -43% | Change in amplitude response [7]: 40% | Change in amplitude response [8]: -28% | Change in amplitude response [9]: -54%

Structure (SMILES): CSCC[C@H](NC(=O)[C@H](CC(C)C)NC(=O)[C@@H](Cc1c[nH]c2ccccc12)NC(=O)[C@H](Cc1ccccc1)NC(=O)[C@@H](Cc1ccccc1)NC(=O)[C@H](CCCNC(=N)N)NC(=O)[C@H](CC(N)=O)NC(=O)[C@@H]1CCCN1C(=O)[C@H](CCCCNC(=O)OCc1ccccc1)NC(=O)[C@H]1CCCN1C(=O)[C@H](CCCNC(=N)N)NC(=O)OCc1ccccc1)C(N)=O
IC50 (Substance-P receptor): 0.5 µM

Structure (SMILES): COC(=O)[C@@H](CCSC)NC(=O)C(CC(C)C)SCCNC(=O)[C@H](Cc1ccccc1)NC(=O)[C@@H](Cc1ccccc1)NC(=O)[C@H](CCC(N)=O)NC(=O)[C@H](CCC(N)=O)NC(=O)C1CCCN1C(=O)OC(C)(C)C (stereo in doubt)
Change in amplitude response [1]: -80% | Activity [2]: < 2 dose ratio | Activity [3]: < 2 dose ratio | Activity [4]: < 2 dose ratio | Activity [5]: < 2 dose ratio | Change in amplitude response [6]: -50% | Change in amplitude response [7]: 42% | Change in amplitude response [8]: -7% | Change in amplitude response [9]: -62%

Structure (SMILES): COC(=O)[C@@H](CCSC)NC(=O)[C@H](CC(C)C)N(C)C(=O)CN(C)C(=O)[C@H](Cc1ccccc1)NC(=O)[C@@H](Cc1ccccc1)NC(=O)[C@H](CCC(N)=O)NC(=O)[C@H](CCC(N)=O)NC(=O)C1CCCN1C(=O)OC(C)(C)C (stereo in doubt)
Activity [2]: < 2 dose ratio | Activity [3]: < 2 dose ratio | Activity [4]: < 2 dose ratio | Activity [5]: < 2 dose ratio

Structure (SMILES): COC(=O)[C@@H](CCSC)NC(=O)[C@H](CC(C)C)N(C)C(=O)CN(C)C(=O)[C@H](Cc1ccccc1)NC(=O)[C@@H](Cc1ccccc1)NC(=O)[C@H](CCC(N)=O)NC(=O)[C@H](CCC(N)=O)NC(=O)C1CCCN1C(=O)[C@H](CCCCN)NC(=O)C1CCCN1C(=O)[C@@H](N)CCCN=C(N)N (stereo in doubt)
Activity [2]: < 2 dose ratio | Activity [3]: 2.5 dose ratio | Activity [4]: < 2 dose ratio | Activity [5]: < 2 dose ratio

Structure (SMILES): COC(=O)[C@@H](CCSC)NC(=O)[C@H](CC(C)C)SCCNC(=O)[C@H](Cc1ccccc1)NC(=O)[C@@H](Cc1ccccc1)NC(=O)[C@H](CCCN=C(N)N)NC(=O)[C@H](CC(N)=O)NC(=O)OCc1ccccc1
Activity [2]: 5.8 dose ratio | Activity [3]: 225 dose ratio | Activity [4]: 69 dose ratio | Activity [5]: 18.2 dose ratio

Structure (SMILES): CSCCC(NC(=O)C(CC(C)C)NC(=O)[C@@H](Cc1c[nH]c2ccccc12)NC(=O)[C@H](Cc1ccccc1)NC(=O)[C@@H](Cc1c[nH]c2ccccc12)NC(=O)[C@H](CCC(N)=O)NC(=O)[C@H](CCC(N)=O)NC(=O)[C@@H]1CCCN1C(=O)[C@H](CCCCN)NC(=O)[C@H]1CCCN1C(=O)[C@@H](N)CCCNC(=N)N)C(N)=O (stereo in doubt)
IC50 (Substance-P receptor): 4 µM

Structure (SMILES): CSCC[C@H](NC(=O)[C@H](CC(C)C)NC(=O)[C@@H](Cc1c[nH]c2ccccc12)NC(=O)[C@H](Cc1ccccc1)NC(=O)[C@@H](Cc1ccccc1)NC(=O)[C@H](CCCN=C(N)N)NC(=O)[C@H](CC(N)=O)NC(=O)C1CCCN1C(=O)[C@H](CCCCN)NC(=O)C1CCCN1C(=O)[C@@H](N)CCCN=C(N)N)C(=O)O (stereo in doubt)
Activity [2]: < 2 dose ratio | Activity [3]: < 2 dose ratio | Activity [4]: < 2 dose ratio | Activity [5]: < 2 dose ratio

Structure (SMILES): COC(=O)[C@H](CCSC)NC(=O)[C@H](CC(C)C)NC(=O)[C@@H](Cc1c[nH]c2ccccc12)NC(=O)[C@H](Cc1ccccc1)NC(=O)[C@@H](Cc1ccccc1)NC(=O)[C@H](CCCCN)NC(=O)[C@H](CC(N)=O)NC(=O)C1CCCN1C(=O)[C@H](CCCCN)NC(=O)C1CCCN1C(=O)[C@@H](N)CCCN=C(N)N (stereo in doubt)
Activity [2]: < 2 dose ratio | Activity [3]: < 2 dose ratio | Activity [4]: < 2 dose ratio | Activity [5]: < 2 dose ratio | Change in amplitude response [11]: 9% | Change in amplitude response [12]: -54% | Change in amplitude response [13]: 8%

Structure (SMILES): COC(=O)[C@H](CCSC)NC(=O)[C@H](CC(C)C)NC(=O)[C@@H](Cc1c[nH]c2ccccc12)NC(=O)[C@H](Cc1ccccc1)NC(=O)[C@@H](Cc1ccccc1)NC(=O)[C@H](CCCN=C(N)N)NC(=O)[C@H](CC(N)=O)NC(=O)C1CCCN1C(=O)[C@H](CCCCN)NC(=O)C1CCCN1C(=O)[C@@H](N)CCCN=C(N)N (stereo in doubt)
Activity [2]: 2.2 dose ratio | Activity [3]: 4 dose ratio | Activity [4]: 2.2 dose ratio | Activity [5]: 6 dose ratio

Results, then the molecule that gave them:

IC50 (Substance-P receptor): 25 µM
Structure (SMILES): COC(=O)[C@@H](CCSC)NC(=O)[C@@H](CC(C)C)SCCNC(=O)[C@@H](Cc1ccccc1)NC(=O)[C@@H](Cc1ccccc1)NC(=O)[C@H](CCC(N)=O)NC(=O)[C@H](CCC(N)=O)NC(=O)[C@H]1CCCN1C(=O)[C@H](CCCCNC(=O)OCc1ccccc1)NC(=O)[C@H]1CCCN1C(=O)[C@H](CCCN=C(N)N)NC(=O)OCc1ccccc1

Activity [2]: 2.7 dose ratio | Activity [3]: 3.4 dose ratio | Activity [4]: 2.5 dose ratio | Activity [5]: 3.6 dose ratio
Structure (SMILES): COC(=O)C(CCSC)NC(=O)[C@H](CC(C)C)SCCNC(=O)[C@@H](Cc1ccccc1)NC(=O)[C@@H](Cc1ccccc1)NC(=O)[C@H](CCC(N)=O)NC(=O)[C@H](CCC(N)=O)NC(=O)[C@H]1CCCN1C(=O)[C@H](CCCCN)NC(=O)[C@H]1CCCN1C(=O)[C@@H](N)CCCN=C(N)N (stereo in doubt)

Activity [2]: 4.5 dose ratio | Change in amplitude response [10]: 5% | Activity [3]: 49.3 dose ratio | Activity [4]: 21.6 dose ratio | Activity [5]: 15.2 dose ratio | Change in amplitude response [6]: -5%
Structure (SMILES): COC(=O)[C@@H](CCSC)NC(=O)[C@H](CC(C)C)SCCNC(=O)[C@@H](Cc1ccccc1)NC(=O)[C@H](Cc1ccccc1)NC(=O)[C@H](CCC(N)=O)NC(=O)[C@H](CCC(N)=O)NC(=O)[C@H]1CCCN1C(=O)[C@H](CCCCNC(=O)OCc1ccccc1)NC(=O)[C@H]1CCCN1C(=O)[C@H](CCCN=C(N)N)NC(=O)OCc1ccccc1

Activity [2]: 6.2 dose ratio | Activity [3]: 10.7 dose ratio | Activity [4]: 7.2 dose ratio | Activity [5]: 9.8 dose ratio
Structure (SMILES): COC(=O)[C@@H](CCSC)NC(=O)C(CC(C)C)NC(=O)[C@@H](Cc1c[nH]c2ccccc12)NC(=O)[C@H](Cc1c[nH]c2ccccc12)NC(=O)[C@@H](Cc1c[nH]c2ccccc12)NC(=O)[C@H](CCC(N)=O)NC(=O)[C@H](CCC(N)=O)NC(=O)[C@@H]1CCCN1C(=O)[C@H](CCCCNC(=O)OCc1ccccc1)NC(=O)[C@@H]1CCCN1C(=O)[C@H](CCCN=C(N)N)NC(=O)OCc1ccccc1 (stereo in doubt)

Activity [2]: < 2 dose ratio | Activity [3]: 19 dose ratio | Activity [4]: 3.1 dose ratio | Activity [5]: < 2 dose ratio
Structure (SMILES): COC(=O)C(CCSC)NC(=O)[C@@H](CC(C)C)SCCNC(=O)[C@@H](Cc1ccccc1)NC(=O)[C@H](Cc1ccccc1)NC(=O)[C@H](CCC(N)=O)NC(=O)[C@H](CCC(N)=O)NC(=O)[C@H]1CCCN1C(=O)[C@H](CCCCN)NC(=O)[C@H]1CCCN1C(=O)[C@@H](N)CCCN=C(N)N (stereo in doubt)

IC50 (Substance-P receptor): 33 µM
Structure (SMILES): COC(=O)[C@@H](CCSC)NC(=O)[C@H](CC(C)C)SCCNC(=O)[C@@H](Cc1ccccc1)NC(=O)[C@@H](Cc1ccccc1)NC(=O)[C@H](CCC(N)=O)NC(=O)[C@H](CCC(N)=O)NC(=O)[C@H]1CCCN1C(=O)[C@H](CCCCNC(=O)OCc1ccccc1)NC(=O)[C@H]1CCCN1C(=O)[C@H](CCCNC(=N)N)NC(=O)OCc1ccccc1

Activity [2]: 18.5 dose ratio | Activity [3]: 68 dose ratio | Activity [4]: 54.5 dose ratio | Activity [5]: 20 dose ratio
Structure (SMILES): COC(=O)[C@@H](CCSC)NC(=O)[C@H](CC(C)C)SCCNC(=O)[C@H](Cc1ccccc1)NC(=O)[C@@H](Cc1ccccc1)NC(=O)[C@H](CCCN=C(N)N)NC(=O)[C@H](CC(N)=O)NC(=O)C1CCCN1C(=O)[C@H](CCCCNC(=O)OCc1ccccc1)NC(=O)C1CCCN1C(=O)[C@H](CCCN=C(N)N)NC(=O)OCc1ccccc1 (stereo in doubt)

Activity [2]: 15 dose ratio | Activity [3]: 37 dose ratio | Activity [4]: 34 dose ratio | Activity [5]: 17.2 dose ratio
Structure (SMILES): COC(=O)[C@@H](CCSC)NC(=O)[C@@H](CC(C)C)NC(=O)CNC(=O)[C@@H](Cc1c[nH]c2ccccc12)NC(=O)[C@@H](Cc1c[nH]c2ccccc12)NC(=O)[C@H](CCC(N)=O)NC(=O)[C@H](CCC(N)=O)NC(=O)[C@@H]1CCCN1C(=O)[C@H](CCCCNC(=O)OCc1ccccc1)NC(=O)[C@@H]1CCCN1C(=O)[C@H](CCCN=C(N)N)NC(=O)OCc1ccccc1
